Article PMC6240402 (The Journal of allergy and clinical immunology, 2018)
“Also recorded” adds a separate entry of the source.

Legend:
[1] = biological target: T1, CCR3 (Homo sapiens, UniProt P51677); assay: CCR3 surface expression/internalization in AML14.3D10-CCR3 cells; assay type: cell-based
T1 sequence (P51677 1-355): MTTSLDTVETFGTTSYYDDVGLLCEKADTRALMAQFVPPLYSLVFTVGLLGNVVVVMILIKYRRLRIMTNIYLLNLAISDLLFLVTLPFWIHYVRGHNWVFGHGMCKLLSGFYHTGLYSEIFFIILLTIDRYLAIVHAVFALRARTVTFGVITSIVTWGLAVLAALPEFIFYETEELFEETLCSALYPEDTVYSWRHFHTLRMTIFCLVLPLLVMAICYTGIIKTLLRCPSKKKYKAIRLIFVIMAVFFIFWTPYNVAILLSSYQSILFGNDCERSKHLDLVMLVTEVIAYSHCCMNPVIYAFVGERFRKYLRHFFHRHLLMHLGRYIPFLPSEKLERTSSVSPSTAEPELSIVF
Method in brief: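 CCR3-transfected, eosinophil-differentiated AML14.3D10 cells were exposed for 30 min to vehicle, test peptide (0.01–10 μM) or comparator antagonists (1 μM), each with or without CCL11 (12 nM). Longer exposures ran 24–72 h at 1 μM, with daily medium/inhibitor renewal. Cells were blocked with 10% heat-inactivated human AB serum, stained with PE anti-CCR3 (5E8) or isotype, and analysed by flow cytometry. Values are mean ± SEM, n=3, in triplicate.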

[2] = biological target: T2, CCR3 (human blood eosinophils) (Homo sapiens, UniProt P51677); assay: CCR3 surface expression in human blood eosinophils, prolonged exposure; assay type: cell-based
T2 sequence (P51677 1-355): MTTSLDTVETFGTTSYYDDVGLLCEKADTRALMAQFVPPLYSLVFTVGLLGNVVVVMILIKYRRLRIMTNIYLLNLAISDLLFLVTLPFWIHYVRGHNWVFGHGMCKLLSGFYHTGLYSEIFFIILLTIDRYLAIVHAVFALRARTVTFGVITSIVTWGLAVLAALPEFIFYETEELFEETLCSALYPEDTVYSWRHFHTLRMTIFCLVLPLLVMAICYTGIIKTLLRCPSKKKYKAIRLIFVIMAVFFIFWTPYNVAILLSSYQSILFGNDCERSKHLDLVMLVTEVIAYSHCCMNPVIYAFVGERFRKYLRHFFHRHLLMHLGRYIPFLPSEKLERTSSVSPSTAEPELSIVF
Method in brief: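 Eosinophils came from blood of mild allergic asthmatic donors, separated on a Ficoll-Paque gradient and then negatively selected. Cells got vehicle or 1 μM inhibitor, with or without CCL11 (12 nM), for 24, 48 or 72 h, refreshed daily with medium plus inhibitor. After blocking with 10% heat-inactivated human AB serum, cells were stained with PE anti-CCR3 (clone 5E8) or isotype control and read by flow cytometry. Surface CCR3 is given as % of vehicle: mean ± SEM, n=3, triplicate.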

[3] = biological target: T3, CCR3 (AML14.3D10-CCR3 cells) (Homo sapiens, UniProt P51677); assay: Eotaxin-induced chemotaxis of AML14.3D10-CCR3 cells; assay type: cell-based; conditions: CCL11 12 nM, CCL24 20 nM, CCL26 100 nM
T3 sequence (P51677 1-355): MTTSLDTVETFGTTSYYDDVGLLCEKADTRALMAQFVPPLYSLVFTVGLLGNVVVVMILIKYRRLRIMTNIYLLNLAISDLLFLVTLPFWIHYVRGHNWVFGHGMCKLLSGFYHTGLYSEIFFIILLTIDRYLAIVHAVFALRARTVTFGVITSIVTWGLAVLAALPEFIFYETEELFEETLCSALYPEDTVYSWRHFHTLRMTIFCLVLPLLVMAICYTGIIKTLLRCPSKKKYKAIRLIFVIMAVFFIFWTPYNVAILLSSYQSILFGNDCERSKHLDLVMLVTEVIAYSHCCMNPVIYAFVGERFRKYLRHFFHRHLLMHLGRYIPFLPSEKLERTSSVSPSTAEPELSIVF
Method in brief: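 Eosinophil-differentiated acute myeloid leukaemia line stably transfected to express CCR3. Cells exposed to the test peptide across 0.001–10 μM as a dose-response, then allowed to migrate for 4 h toward CCL11 (12 nM), CCL24 (20 nM) or CCL26 (100 nM). Read-out is inhibition of chemotaxis.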

[4] = biological target: T1, CCR3; assay: 13C HSQC NMR binding to reductively methylated CCR3 positive membranes
Method in brief: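 13C HSQC spectra recorded on membranes carrying 13C-reductively methylated CCR3 (lysine di-13CH3 label), compared with CCR3-null membranes. Spectra were taken with or without 1 μM CCL11, in the presence or absence of 2 μM test peptide. Binding was judged from spectral comparisons between conditions.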

[5] = biological target: T2, CCR3 (human blood eosinophils); assay: Eotaxin-induced chemotaxis of blood eosinophils; assay type: cell-based; conditions: CCL11 12 nM, CCL24 20 nM, CCL26 100 nM
Method in brief: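 Eosinophils were taken from the blood of mild allergic asthmatic subjects, separated over a Ficoll-Paque Plus gradient, then purified by negative selection with an eosinophil isolation kit. The test peptide was given at 0.001–10 μM, with 4 h chemotaxis toward CCL11 (12 nM), CCL24 (20 nM) or CCL26 (100 nM). IC50 and IC90 were derived from the dose-response inhibition curves.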

[6] = system: lung eosinophils; conditions: subcutaneous 100 mg/kg, resuspended with Tween-80; cited from earlier work
[7] = biological target: T1, CCR3; conditions: SB328437; cited from earlier work
[8] = system: CCR3 (AML14.3D10-CCR3 cells); assay type: cell-based
Method in brief: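 AML14.3D10-CCR3 cells (an eosinophil-differentiated AML line stably expressing CCR3) were held 24, 48 or 72 h with vehicle or test compound at 1 μM. Medium was replaced daily with fresh complete medium containing compound. Cells were then challenged with CCL11 (12 nM). Each time point was compared with the 24 h point; mean ± SEM, n=3 experiments in triplicate.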

[9] = Solubility observation; assay type: physicochemical; conditions: authors' own experience; unsuitable for iv injection
[10] = system: sputum eosinophils / AHR; conditions: clinical trial; cited from earlier work

CCL11: high affinity agonist chemokine of CCR3
CCR3 internalized from cell surface ([1]; AML14.3D10-CCR3, CCL11 30 min, flow cytometry): More than 50%
CCR3 surface expression, 24h, CCL11 alone ([2]; CCL11 12 nM alone, 24h, % of vehicle): ~ 68%
CCR3 surface expression, 72h, CCL11 alone ([2]; CCL11 12 nM alone, 72h, % of vehicle): ~ 18%
induction of chemotaxis, AML14.3D10-CCR3 [3]: undergo CCR3-mediated chemotaxis
interference of CCL11 and R321 with each other's binding ([4]; 1 μM CCL11 and 2 μM R321): neither CCL11 nor R321 interfere with each other’s binding to the receptor
effect on CCR3 HSQC signals ([4]; 1 μM CCL11 or 2 μM R321): specifically reduced the intensity of CCR3 signals
induction of chemotaxis, blood eosinophils [5]: undergo CCR3-mediated chemotaxis

CCL26: high affinity agonist chemokine of CCR3
induction of chemotaxis, AML14.3D10-CCR3 [3]: undergo CCR3-mediated chemotaxis
induction of chemotaxis, blood eosinophils [5]: undergo CCR3-mediated chemotaxis

COC(=O)[C@H](Cc1ccc([N+](=O)[O-])cc1)NC(=O)c1cccc2ccccc12 [SB328437]
CCR3 internalization (discussion) ([1]; effect more pronounced with longer treatment times): partially or completely block CCR3 internalization
CCR3 surface levels, prolonged exposure ([2]; 1 μM, up to 72h): failed to promote CCR3 cell surface accumulation; also recorded: no significant effect on receptor levels
OVA-induced accumulation of eosinophils in lungs [6]: successfully suppress OVA-induced accumulation of eosinophils in the lungs
activity at CCR3 in eosinophils [7]: specific inhibitor of CCR3 in eosinophils
drop in chemotaxis inhibition level over 72h ([8]; AML14.3D10-CCR3, 1 μM, CCL11 12 nM, 72h): 13.7%
CCL11/CCR3-mediated chemotaxis inhibition relative to R321 and UCB35625 ([8]; equimolar concentrations, 1 μM): less effective inhibitor of CCL11/CCR3-mediated chemotaxis
solubility [9]: solubility issues

NC(=O)c1ccc(CNC(=O)NC[C@H]2CN(Cc3ccc(Cl)c(Cl)c3)CCO2)cc1 [GW766994]
AHR [10]: significant inhibition of AHR
sputum eosinophils [10]: trend towards inhibition of sputum eosinophils

B1: CCL24: high affinity agonist chemokine of CCR3 (protein, UniProt O00175 27-119, looked up)
C-C motif chemokine 24: VVIPSPCCMFFVSKRIPENRVVSYQLSSRSTCLKAGVIFTTKKGQQFCGDPKQEWVQRYMKNLDAKQKKASPRARAVAVKGPVQRYPGNQTTC
induction of chemotaxis, AML14.3D10-CCR3 [3]: undergo CCR3-mediated chemotaxis
induction of chemotaxis, blood eosinophils [5]: undergo CCR3-mediated chemotaxis
